Compound activity (PubChem BioAssay)
Shown are actives, neighbours in structure and some others; about 2.9% of the full set was active somewhere.
PRMT1 FP inh – inhibitors of human PRMT1. Q99873. recombinant PRMT1, activity-based probe fluorescence polarization. inhibition, % at 2.79 µM. 370,000 tested, 1.3% active. AID 652257;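 active = inhibition above about 21% made by adding two undisclosed values, limit read from the data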
APOBEC3A inh – inhibitors of human APOBEC3A DNA deaminase | P31941 | recombinant A3A, FAM/TAMRA ssDNA deamination fluorescence | inhibition, % at 20 µM | 330,000 tested, 0.41% active | AID 493011;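 active = at least 40% inhibition at 20 µM here, with at most 30% in a related deaminase screen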;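 also: plate controls were A3A with DMSO for no effect and wells lacking A3A enzyme for full effect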
ABHD5-PLIN5 inh – inhibitors of human ABHD5-perilipin-5 interaction; Q00G26+Q8WTS1; 360,000 tested, 0.78% active; Split G. princeps luciferase complementation, luminescence, 4 h; inhibition, % at 4 µM; AID 602281;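 active = inhibition above the mean inhibition across every tested compound plus 3 SD, cut at about 22% in these data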;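 also: 0% = DMSO only wells and the 100% control is not disclosed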
Target sequence (Q00G26 whole entry, looked up): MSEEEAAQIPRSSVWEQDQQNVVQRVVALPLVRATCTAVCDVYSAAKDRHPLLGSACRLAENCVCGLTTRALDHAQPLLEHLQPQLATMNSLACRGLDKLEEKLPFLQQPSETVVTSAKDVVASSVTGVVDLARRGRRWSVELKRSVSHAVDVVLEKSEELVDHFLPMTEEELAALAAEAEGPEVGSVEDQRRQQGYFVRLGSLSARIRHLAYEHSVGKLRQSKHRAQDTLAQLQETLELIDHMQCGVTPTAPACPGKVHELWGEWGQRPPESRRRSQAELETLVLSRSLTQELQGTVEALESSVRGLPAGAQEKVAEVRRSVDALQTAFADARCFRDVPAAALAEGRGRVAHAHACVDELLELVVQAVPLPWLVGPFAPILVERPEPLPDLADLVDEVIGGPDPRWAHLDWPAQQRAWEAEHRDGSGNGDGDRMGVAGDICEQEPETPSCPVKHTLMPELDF
Target sequence (Q8WTS1 whole entry, looked up): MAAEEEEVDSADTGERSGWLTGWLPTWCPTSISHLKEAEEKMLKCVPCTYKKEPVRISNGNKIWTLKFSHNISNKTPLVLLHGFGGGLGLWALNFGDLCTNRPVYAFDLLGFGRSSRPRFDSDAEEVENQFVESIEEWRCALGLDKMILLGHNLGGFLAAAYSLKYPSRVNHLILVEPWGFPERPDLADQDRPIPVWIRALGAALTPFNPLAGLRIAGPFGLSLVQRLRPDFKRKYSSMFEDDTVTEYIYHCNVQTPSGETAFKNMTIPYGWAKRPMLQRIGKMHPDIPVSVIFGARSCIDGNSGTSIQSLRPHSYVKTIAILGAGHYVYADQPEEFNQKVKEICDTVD
APOBEC3G inh – inhibitors of human APOBEC3G DNA deaminase | Q9HC16 | recombinant A3G, ssDNA deamination FAM/TAMRA fluorescence | inhibition, % at 20 µM | 330,000 tested, 0.28% active | AID 493012;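 active = inhibition of at least 40% at 20 µM, with no more than 30% in the related APOBEC3A deaminase screen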;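 also: plate controls were DMSO wells with A3G for no effect and wells lacking A3G enzyme for full effect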
HCV NS3 hel inh – inhibitors of Hepatitis C virus NS3 helicase; NS3 helicase DNA unwinding, Cy5 molecular beacon fluorescence; inhibition, % at 10.9 µM; 290,000 tested, 0.56% active;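 active = inhibition above the mean of all tested compounds plus 3 SD, set per campaign, cut at about 35% in these data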;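 also: 0% = DMSO wells and 100% = thioflavine S control wells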
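assay system = NS3 helicase fragment of HCV | buffer or medium = MOPS pH 6.5, MgCl2, DTT, Tween20, BSA | timing = 60 min unwinding reaction at 25 °C after ATP addition | signal = Cy5 beacon fluorescence read at start and 1 h | read-out basis = % inhibition of unwinding | control set = low DMSO, high thioflavine S at 110 µM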
HCV core dimer – blocks dimerization of HCV core protein. 300,000 tested, 0.33% active. TR-FRET GST/Flag-core106 dimerization, 1536-well. inhibition, % at 5 µM;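 active = inhibition above the mean of all tested compounds plus 3 SD, set per screening campaign, cut at about 45% in these data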
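Assay system – GST-tagged and Flag-tagged HCV core protein residues 1-106 · Quantity – core106 proteins, GST 13.5 nM and Flag 17 nM · Benchmarks – unlabelled core106 and no-GST-core106 wells · Read-out basis – percent inhibition of core106 dimerization signal · Detection – time-resolved FRET, ex 340 nm, em 617 and 671 nm · Schedule – 4 h at 22.5 °C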
ABHD5 PLIN5 conf – ABHD5-PLIN5 interaction inhibition, confirmed | shares compounds with ABHD5-PLIN5 inh | biochemical ABHD5-PLIN5 interaction, luminescence | inhibition, % at 4 µM | 2,200 tested, 67% active | AID 651612; in the data active = inhibition above about 23%;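 also: 0% = DMSO vehicle wells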
HNF4 split-luc – counter-screen for ABHD5-PLIN5 inhibitors: HNF4 split-luciferase | HNF4 dimerization, luminescence, biochemical | 2,200 tested, 77% active | inhibition, % at 4 µM | shares compounds with ABHD5-PLIN5 inh;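 active = mean inhibition across replicate wells exceeding the computed hit threshold, cut at about 13% in these data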;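 also: light from luciferase halves that rejoin when HNF4 fusion proteins dimerize; 0% = DMSO only wells and the 100% control is not given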
Starred values were filed as active, the others as inactive; · = no result shown.

SMILES	PRMT1 FP inh	APOBEC3A inh	ABHD5-PLIN5 inh	APOBEC3G inh	HCV NS3 hel inh	HCV core dimer	ABHD5 PLIN5 conf	HNF4 split-luc
COC(=O)C1=C(C)NC2=C(C(=O)CCC2)C1c1ccc(-c2ccsc2C(=O)OC)o1 (centres undefined)	1	10	24*	0	-4	2	8	10
Cc1cc(C(=O)N2CCC(Cc3ccccc3)CC2)c(C)o1	0	-2	2	-7	-8	5	·	·
Cn1cccc1CC(=O)N/N=C/c1ccc(Cl)cc1	1	-4	6	0	0	12	·	·
CC(=O)Nc1c2c3c(cccc3n(C)c1=O)C(=O)c1ccccc1-2	7	1	3	-3	2	-14	·	·
CC(C)(C)NC(=O)C(c1cc2ccccc2o1)n1c(=O)c(-c2ccco2)nc2ccccc21 (centres undefined)	23*	·	79*	·	·	·	84*	16*
O=C(O)CN1C(=O)/C(=C/c2ccccc2Cl)Oc2ccccc21	2	3	-5	-7	26	2	·	·
Cc1cc(Cl)ccc1NNC(=O)c1cccs1	3	-1	-3	-3	13	-5	·	·
Cc1ccc2nc(NC(=O)c3cc(-c4ccco4)nc4ccccc34)sc2c1	-4	-2	8	-2	9	30	·	·
Cc1ccc(C(=O)N(C)[C@H]2C[C@H]3c4[nH]c5c(-c6cccc(C)c6)cccc5c4CCN3C[C@H]2[C@H](C)O)cc1	-3	·	·	·	·	·	·	·
CCOC(=O)c1c(-c2ccc(C)o2)csc1NC(=O)COC(=O)c1ccc(NC(N)=O)cc1	18	-2	38*	-8	-11	49*	21	44*
CCCCCNC(=O)Cn1c(=O)c2c(ncn2CC(C)C)n(Cc2ccccc2)c1=O	4	-1	-1	-8	-3	1	·	·
CC(=O)Cn1nnc2sc3c(c2c1=O)CCC(C(C)(C)C)C3 (centres undefined)	3	4	-2	-4	1	3	·	·
O=C(COC(=O)C1CC1)NCCNC(=O)COC(=O)C1CC1	1	-3	86*	-12	·	-4	5	1
CCOC(=O)C1(C)CCN1C(=O)c1ccc(C(C)(C)C)cc1 (centres undefined)	3	·	-8	·	·	·	·	·
O=C(CSc1nnc(-c2ccncc2)n1Cc1ccco1)c1ccc(Cl)cc1	7	3	32*	2	6	14	18	29*
O=S(=O)([N-]c1nc2ccccc2nc1-[n+]1ccccc1)c1ccccc1	-2	-7	1	-11	5	-6	·	·
COCc1[nH]nc2c1C(c1ccc(C)cc1)NC2=O (centres undefined)	1	·	·	·	·	·	·	·
Cc1cccc(NC(=O)CSCC(=O)Nc2sccc2C#N)c1	12	0	-6	-7	·	4	·	·
CC(=C\c1ccccc1)/C=C1/SC(=O)N(CCCC(=O)Nc2ccc(C(=O)O)cc2)C1=O	-1	0	8	-1	24	21	·	·
COc1ccc(CNCc2c(O)c(Cl)cc3c(C)c(C)c(=O)oc23)c(OC)c1	0	-2	2	-4	-7	-19	·	·
Nc1nsc2ccccc12	2	-2	45*	-5	-1	1	57*	64*
COc1ccc(C(C(=O)NC2CCCCC2)n2c(=O)c(-c3ccco3)nc3ccccc32)cc1 (centres undefined)	13	·	66*	·	·	·	85*	30*
Cc1ccc(-n2nc(C)c3c(C)c(CCC(=O)Nc4ccc(CN5CCCC5)cc4)c(C)nc32)cc1	2	-3	29*	-4	-57	-8	12	3
O=C(C=Cc1cccs1)c1ccc(Cl)s1	1	·	24*	·	·	·	60*	40*
Cc1ccccc1NC(=O)c1cccc(C(=O)Nc2ccccc2C)n1	-4	-6	1	-7	3	4	·	·
SMILES	PRMT1 FP inh	APOBEC3A inh	ABHD5-PLIN5 inh	APOBEC3G inh	HCV NS3 hel inh	HCV core dimer	ABHD5 PLIN5 conf	HNF4 split-luc
C=C1C(=O)[C@]23C[C@H]1CC[C@H]2[C@]1(C)[C@@H](OC(C)=O)CC[C@@](C)(C(=O)O)[C@H]1C[C@@H]3O	9	·	52*	·	·	·	53*	105*
O=C(Nc1nc2cc3c(cc2s1)OCCO3)c1ccncc1	-2	4	-3	-2	10	4	·	·
COc1ccccc1-c1cc(C(=O)NC2CCN(C)CC2)c2ccc(Cl)c(C)c2n1	4	6	32*	-1	-44	-5	20	-3
Cc1c(C(=O)OCC(=O)N2CCC(C)CC2)oc2ccccc12	-1	-1	2	-8	·	2	·	·
O=C(CCCN1C(=O)S/C(=C/C=C/c2ccccc2)C1=O)Nc1ccc(C(=O)O)cc1	-1	-5	28*	-2	1	14	17	12
O=C(O)c1ccc(NC2=C(Cl)C(=O)c3ccccc3C2=O)cc1	13	6	3	-2	9	-22	·	·
COc1ccc(OC)c(N(CC(=O)NCCSCc2ccc(C)cc2)S(C)(=O)=O)c1	-3	2	11	2	11	1	·	·
Clc1ccc2nc3c4ccccc4cnn3c2c1	0	0	5	0	-3	-5	·	·
CCOC(=O)c1ccc(N=c2sc(C(=O)OC)cc(=O)n2CCCN2CCOCC2)cc1	6	-5	42*	-6	-45	8	45*	42*
COc1cccc(NC(=O)Nc2nc3ncccn3c2-c2ccc(C)cc2)c1	1	·	·	·	·	·	·	·
O=C(Cn1nc(CNc2ccc(Cl)cc2)[n+]2c1CCCCC2)c1ccc(Br)cc1	1	-1	30*	-9	-65	-13	18	-2
CC(C)[C@H](NS(=O)(=O)c1ccccc1)C(=O)OCC(=O)N1N=C(c2ccc(Cl)cc2)CC1c1ccco1 (some centres undefined)	15	5	24*	-1	22	40	48*	56*
Cn1cnc([N+](=O)[O-])c1S(=O)(=O)c1cccc(Cl)c1	14	-2	61*	-4	7	4	64*	94*
CC1=NN(C(N)=S)C(=O)C1N=Nc1ccc(Cl)cc1 (centres undefined)	-1	-8	-3	-6	6	·	·	·
